SR-BI HDL uptake: blocks mouse SR-BI lipid uptake from DiI-HDL. Q61009. ldlA[mSR-BI] CHO cells, DiI-HDL uptake fluorescence, 3 h. inhibition, % at 12.5 µM. 320,000 compounds, 0.96% hits;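 active means mean replicate inhibition of at least 70% and a set share of replicates each scoring 70 or more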
TMEM16A act: activators or potentiators of mouse TMEM16A chloride channel; Q8BHY3; HEK293 TMEM16A/YFP-H148Q/I152L, iodide quench fluorescence; stronger effect = lower value; B-score at 10 µM; 340,000 compounds, 0.3% hits;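 active means fluorescence-ratio B-score plate-corrected deviation score at least 3 library SD below zero, with starting fluorescence score within 5 deviations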;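 further: channel opened by trigger with iodide after compound preincubation; score built on the fluorescence ratio of max minus min over baseline; more negative score means more quench and so TMEM16A activation or potentiation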
SR-BI uptake up: activators of SR-BI mediated HDL lipid uptake. CHO ldlA[mSR-BI] cells, DiI-HDL uptake fluorescence, 3 h; 100 = double the neutral-control signal. activation, % at 12.5 µM. 320,000 compounds, 0.096% hits;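 active means mean replicate activation of at least 60% and every replicate at or above 60%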
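material = CHO ldlA[mSR-BI] cells | medium = Ham's F12 with 0.5% BSA, HEPES 25 mM, pH 7.4 | reagent = fluorescent DiI-HDL, 10 µg/mL final | compound dosing = single-point compound dose | incubation = 3 h, 37 °C | measured by = bottom-read fluorescence, 550/595 nm | measure = HDL uptake via cellular fluorescence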
Kir21 block: blocks the mouse Kir2.1 inward-rectifier potassium channel; HEK293-Kir2.1, FluxOR thallium flux fluorescence; stronger effect = lower value; P35561; B-score at 10 µM; 310,000 compounds, 0.85% hits;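 active means fluorescence ratio B-score at or below minus 3 SD of library scores, with starting-brightness B-score within 2 SD, cut at about -4.2 in these data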;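 further: channel flux triggered by added potassium and thallium sulfate stimulus; B-score of peak minus minimum fluorescence over baseline after thallium stimulus; more negative B-score means stronger Kir2.1 block with less thallium influx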
ANO1 block: blocks the mouse calcium-activated chloride channel TMEM16A | 310,000 compounds, 1.2% hits | HEK293 TMEM16A/YFP iodide influx fluorescence, ionomycin | AID 588511 | normalized B-score (activity score, 25-100; higher = stronger inhibition) at 10 µM | Q8BHY3;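 active means ratio plate-corrected score three or more library SD toward inhibition, starting fluorescence score within five deviations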;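 further: score derived from kinetic fluorescence span divided by baseline fluorescence per well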
FID counter: displaces DNA intercalator in HCV helicase counter-screen; inhibition, % at 7.9 µM; 290,000 compounds, 0.17% hits; DNA fluorescent intercalator displacement, fluorescence; in the data active means inhibition above about 37%;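 further: higher means more ethidium bromide displaced from hairpin DNA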
Of the large screens only hits and unclear results are named; the others gave an inactive call. Most compounds without a hit are left out; they make up all but 3% or so of the library.

CCC(C)c1ccc(NC(=O)c2ccco2)cc1 (stereo unspecified)	none
OC(COc1ccc2cc(Br)ccc2c1)CN1CCCC1 (stereo unspecified)	Kir21 block -6.8
COc1ccc(C(OC(=O)c2ccco2)C(=O)NC2CCCC2)cc1OC (stereo unspecified)	none
CCC(C)NC(=O)[C@@H]1CSC2c3ccccc3C(=O)N21 (stereo partly specified)	none
Nc1cccc(Nc2nc(OC(C(F)(F)F)C(F)(F)F)nc(OC(C(F)(F)F)C(F)(F)F)n2)c1	ANO1 block 100
CCC(C(=O)Nc1cccnc1Cl)c1ccccc1 (stereo unspecified)	none
CCC(=O)Nc1cccc(C(=O)N(Cc2ccccc2)Cc2ccccc2)c1	none
CCOC(=O)Nc1ccc2c(c1)C(=NNC(N)=S)c1ccccc1-2	SR-BI HDL uptake 83 (no result: Kir21 block, ANO1 block, FID counter)
CCSc1nnc2ccc(-c3ccc(OC)c(OC)c3)nn12	none
COC(=O)c1ccc(NC(=O)c2cccc(NC(=O)c3ccccc3)c2)cc1	SR-BI HDL uptake 73
CC(=O)N1CCN(c2ccc(NC(=O)c3ccc4ccccc4c3)cc2)CC1	none
COc1ccccc1CC(=O)Nc1nc(-c2ccc(F)c(F)c2)cs1	none (no result: SR-BI HDL uptake, SR-BI uptake up)
Cc1cccc(C(=O)O/N=C2/CC3CCC2(C)C3(C)C)c1 (stereo unspecified)	none
Cc1ccccc1NC(=O)CCc1c(C)nn(-c2ccc(N3CCCCC3)nn2)c1C	SR-BI HDL uptake 81.8
N=C1C=CC(=C(c2ccc(N)cc2)c2ccc(N)cc2)C=C1	SR-BI HDL uptake 104 (no result: Kir21 block, ANO1 block, FID counter)
OC(C[n+]1ccccc1)c1ccccc1 (stereo unspecified)	none
COc1ccc(/C=C/C(=O)Nc2ccc(S(=O)(=O)Nc3onc(C)c3C)cc2)cc1OC	none
N#C/C(N=Nc1ccccc1O)=N\Nc1ccccc1O	ANO1 block 100 (no result: FID counter)
CC(CCc1ccccc1)NC(=O)CN(C)Cc1ccc(F)cc1 (stereo unspecified)	Kir21 block -4.5 (no result: TMEM16A act)
COc1ccc(-n2cc(CNCCc3ncc(C)[nH]3)c(-c3ccccc3Cl)n2)cc1	Kir21 block -4.8
O=C(/C=C/c1ccc([N+](=O)[O-])cc1)/C=C/c1ccco1	Kir21 block -5.8
OCCNCC(O)Cn1c2ccccc2c2ccccc21 (stereo unspecified)	none
Nc1ncnc2c1ncn2[C@@H]1O[C@H](CNCc2c(OCc3ccccc3F)ccc3ccccc23)[C@@H](O)[C@H]1O	none (no result: Kir21 block, ANO1 block, FID counter)
COc1ccc(-c2[nH]c(-c3cc(OC)c4c(c3)OCO4)nc2-c2ccccc2)cc1	SR-BI HDL uptake 88
CCOC(=O)N1CCN(c2cc(NCCC(=O)O)c3c4c(onc24)-c2ccccc2C3=O)CC1	TMEM16A act -12 (no result: Kir21 block)
O=C(CSc1ccccc1)Nc1ccc(N2CCOCC2)c(F)c1	none
CCOCCOC(=O)Cn1cnc2scc(-c3ccc(C)cc3)c2c1=O	none
CC(=O)c1cccc(NC(=O)C(C)OC(=O)CCCN=C2NS(=O)(=O)c3ccccc32)c1 (stereo unspecified)	none (no result: FID counter)
O=C1Cc2ccccc2Sc2cc(OCCCN3CCCCC3)ccc21	Kir21 block -8.68
CCC(C)N(C)Cc1cccc(C2(O)CCN(S(=O)(=O)c3ccc(F)c(C)c3)CC2)c1 (stereo unspecified)	FID counter 38
O=C(Cc1ccccc1F)Nc1nc(-c2ccc(F)cc2)cs1	ANO1 block 25
Cc1cc(Br)c(OCc2ccc(C(=O)N/N=C/c3ccc[nH]3)cc2)c(Br)c1	SR-BI HDL uptake 91.4 (no result: Kir21 block, ANO1 block, FID counter)
CC1CCCCC1NC(=O)C1CCN(C(=O)NC2CCCCC2)CC1 (stereo unspecified)	none
c1ccc(CN2CCC(Nc3nc(-c4ccccc4)nc4ccccc34)CC2)cc1	FID counter 42.4
COC(=O)CC1COc2ccccc2N1C(=O)/C=C/c1ccccc1 (stereo unspecified)	none
COc1ccc(S(=O)(=O)NCc2csc(C)n2)cc1OC	none (no result: TMEM16A act)
CC(C)CC(=O)Nc1ccccc1-c1nnn(CC(=O)N2CCc3ccccc3C2)n1	none
COc1ccc(Cl)cc1NC(=O)CN(C)Cc1cccs1	SR-BI HDL uptake 71.6
COc1ccc2c(c1OC)C(=O)OC2N1C(=O)CC[C@H]1C(=O)Nc1ccc(F)cc1F (stereo partly specified)	none
COc1ccc(C(=O)NC(=S)N2CCN(c3ccccc3OC)CC2)cc1OC	none
CCCNC(=O)C(CC)NC(=O)c1ccc(C#N)cc1 (stereo unspecified)	SR-BI uptake up 62 (no result: Kir21 block, ANO1 block, FID counter)
Cc1nc(N)nc(N(C)c2ccccc2)c1Br	none (no result: Kir21 block, ANO1 block, FID counter)
COc1ccc(C(=O)Nc2ccc(C)cn2)c(OC)c1	ANO1 block 100
COc1ccc(C(=O)N2CCC(C(=O)Nc3ccc(OC)c(OC)c3)CC2)cc1	none
c1ccc(-c2ccccc2OCCCN2CCCC2)cc1	Kir21 block -4.2
Cc1noc(C)c1COC(=O)[C@H](C)NS(=O)(=O)c1ccc(Cl)c(Cl)c1	Kir21 block -5.23
CC1CCN(CCCNC(=O)CN2C(=O)CSc3ccc(S(=O)(=O)N4CCC(C)CC4)cc32)CC1	FID counter 45.3
CCCCn1c(=O)nc2n(-c3ccccc3C)c3ccccc3cc-2c1=O	ANO1 block 25
CN(C(=O)c1ccc(-c2nn(C)c(=O)c3ccccc23)cc1)C1CCCCC1	none
NC(=O)c1ccccc1NC(=O)CN1CCCCCC1	none
CC1=C(C(=O)NC(C)C)C2(CCC(C)CC2)OC1=O (stereo unspecified)	ANO1 block 25
COc1cc(-c2cc(C(=O)Nc3ccc(N4CCOCC4)cc3)c3ccccc3n2)cc(OC)c1OC	SR-BI HDL uptake 90
COc1cc(OC)c(N(C)S(=O)(=O)c2cccc(C(=O)OCC(=O)N(C)Cc3ccccc3)c2)cc1Cl	none (no result: Kir21 block, ANO1 block, FID counter)
CCOc1ccc(CCNC(=O)c2[nH]c(C)c(C(C)=O)c2CC)cc1OCC	none
Clc1ccccc1CSc1nncn1NC/C=C/c1ccccc1	Kir21 block -6.6
O=C(NNC(=O)c1ccc(-c2ccccc2)cc1)c1ccccc1	none
Cc1ccc(NC(=O)c2cc3cccc([N+](=O)[O-])c3[nH]2)cc1	SR-BI HDL uptake 78.9
Cc1cc(OCCCCN2C(=O)NC(C)(C)C2=O)ccc1[N+](=O)[O-]	ANO1 block 25
CC1CC(=O)c2c(cc3c(-c4c(O)cc(O)c5c(O)c6c(cc45)OC(C)CC6=O)c(O)cc(O)c3c2O)O1 (stereo unspecified)	SR-BI HDL uptake 117, TMEM16A act -20
COc1cc(/C=N/n2nnnc2Nc2ccccc2)cc(OC)c1OC	SR-BI HDL uptake 89
O=C(CCn1c(=O)c2cccn2c2ccccc21)Nc1ccc(F)cc1	SR-BI HDL uptake 75
Cc1ccc(/C=C/C(=O)OCC(=O)Nc2cccc(S(=O)(=O)N(C)C)c2)o1	none
O=C1c2ccc(-c3ccc(F)cc3OCc3ccccc3)cc2S(=O)(=O)c2cccc(C(=O)N3CCCC3)c21	none (no result: Kir21 block, ANO1 block, FID counter)
Cc1c(-c2ccc(F)cc2)[n+](=O)c2c(n1[O-])CCCCC2	TMEM16A act -6.9
